Shown are actives, neighbours in structure and some others; about 2.4% of the full set was active somewhere.
PRMT1 FP inh = PRMT1 methyltransferase inhibitors, primary screen, biochemical, fluorescence polarization | 1.3% of 370,000 active | AID 652257, 2013 | inhibition, % at 2.79 µM | recombinant PRMT1, activity-based probe fluorescence polarization;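 active means inhibition above about 21% made by adding two undisclosed values, limit read from the data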
ABHD4 inh = ABHD4 inhibitors, primary screen, biochemical, fluorescence polarization, mouse. (Lyso)-N-acylphosphatidylethanolamine lipase (Mus musculus), Q8VD66. purified mABHD4, FP-Rh probe fluorescence polarization. inhibition, % at 8.92 µM. 0.54% of 370,000 active;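 active means inhibition exceeding the mean over every tested compound plus 3 SD, cut at about 30% in these data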;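 further: 0% = plate median of compound wells and 100% = S159A mutant with DMSO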
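Assay system: mouse ABHD4 enzyme, wild type / Also added: fluorescent activity-based probe FP-Rh / Doses: single nominal dose of 8.92 µM, 0.89% DMSO final / Timing: 45 min compound pre-incubation plus 60 min probe step, 25 °C / Signal: FP readout, ex 525 nm / em 598 nm / Control set: S159A mutant/DMSO as 100%, compound-well median as 0%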
SIAE primary = human SIAE inhibitors, primary screen, biochemical, fluorescence polarization, FP-Rh probe, 1536-well HTS; Sialate O-acetylesterase (Homo sapiens), Q9HAT2; SIAE FP-Rh probe binding; inhibition, % at 9.66 µM; 0.69% of 370,000 active; AID 1053197, 2014;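 active means inhibition above a cutoff: mean of compounds within the control limits plus 3 SD of those, cut at about 17% in these data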;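 further: 0% = plate median of compound wells and 100% = probe without SIAE protein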
Target sequence (Q9HAT2 whole entry, looked up): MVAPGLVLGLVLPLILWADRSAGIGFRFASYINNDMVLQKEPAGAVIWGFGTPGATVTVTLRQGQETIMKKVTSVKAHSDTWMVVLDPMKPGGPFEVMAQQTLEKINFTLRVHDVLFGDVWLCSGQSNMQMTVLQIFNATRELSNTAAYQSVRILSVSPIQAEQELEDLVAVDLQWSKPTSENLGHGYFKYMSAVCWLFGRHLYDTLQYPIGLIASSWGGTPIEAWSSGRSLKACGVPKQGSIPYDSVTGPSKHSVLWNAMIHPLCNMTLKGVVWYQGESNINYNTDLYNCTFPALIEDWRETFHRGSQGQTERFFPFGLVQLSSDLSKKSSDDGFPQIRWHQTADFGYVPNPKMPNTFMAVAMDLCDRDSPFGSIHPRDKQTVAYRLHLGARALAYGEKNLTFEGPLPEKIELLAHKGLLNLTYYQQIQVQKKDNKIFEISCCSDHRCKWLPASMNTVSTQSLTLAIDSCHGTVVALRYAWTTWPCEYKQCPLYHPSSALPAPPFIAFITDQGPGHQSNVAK
HTRA1 inhibitor = HTRA1 serine protease inhibitors, primary screen, biochemical, fluorescence polarization, HTS; 0.5% of 340,000 active; inhibition, % at 5.96 µM; Q92743; recombinant HTRA1, FP-rhodamine activity-based probe; in the data active means inhibition above about 36%;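 further: 0% = enzyme with DMSO and 100% = wells lacking enzyme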
JMJD2C inh = inhibitors of GASC-1 histone demethylase, primary screen, biochemical, fluorescence, DELFIA europium. 0.069% of 330,000 active. inhibition, % at 2.35 µM. Lysine-specific demethylase 4C (Homo sapiens), Q9H3R0. GST-JMJD2C(1-420) H3K9me3 demethylation;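 active means more than half of a compound's replicate wells show inhibition beyond 50%, single wells judged on their own value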;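 further: signal counts dimethyl H3K9 product captured on neutravidin plate; 0% = median of DMSO wells and 100% = 0.3 times that DMSO median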
HTRA1 inh conf = HTRA1 protease inhibitors, retest, confirmation, biochemical, fluorescence polarization | shares compounds with HTRA1 inhibitor | recombinant HTRA1, FP-rhodamine activity-based probe | inhibition, % at 5.96 µM | 66% of 1,600 active | AID 540248, 2011;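 active means mean inhibition over three repeats above a set limit taken from the earlier primary screen, cut at about 37% in these data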;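 further: 0% = HTRA1 with DMSO and 100% = wells lacking HTRA1; inhibitors block probe binding so polarization drops and inhibition rises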
PRMT1 confirm = PRMT1 methyltransferase inhibitors, confirmation, biochemical, fluorescence polarization, triplicate | shares compounds with PRMT1 FP inh | recombinant His-PRMT1, activity-based probe fluorescence polarization | inhibition, % at 2.79 µM | 42% of 3,300 active;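 active means mean inhibition across replicates above the hit cutoff derived for the earlier primary screen, cut at about 22% in these data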
mABHD4 conf = ABHD4 inhibitors, retest, confirmation, biochemical, fluorescence polarization, mouse | shares compounds with ABHD4 inh | AID 720658, 2013 | 55% of 1,800 active | purified mABHD4, FP-Rh probe fluorescence polarization | inhibition, % at 8.92 µM;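 active means mean inhibition across replicates above the hit cutoff set in the primary screen, cut at about 30% in these data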;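 further: 0% = wild-type ABHD4 with DMSO and 100% = catalytically dead S159A mutant with DMSO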
* hit, by the source's call.

`CC1=C(C(=O)Nc2ccc(C(=O)N3CCN(c4cccc(Cl)c4)CC3)cc2)SCCO1` gave PRMT1 FP inh -9, ABHD4 inh -2, SIAE primary -4, HTRA1 inhibitor -25 and JMJD2C inh 5.
For O=C1CC(=Nc2ccc([N+](=O)[O-])cc2)NN1c1c(Cl)cc(Cl)cc1Cl the results were PRMT1 FP inh 35*, ABHD4 inh 65*, SIAE primary 10, HTRA1 inhibitor 49*, HTRA1 inh conf 35 and PRMT1 confirm 14.
For CN1C(=O)NC(c2ccccc2[N+](=O)[O-])C2=C1CC(C)(C)CC2=O (stereo not drawn) the results were PRMT1 FP inh 18, ABHD4 inh 8, SIAE primary 1, HTRA1 inhibitor 3 and JMJD2C inh -14.
O=S1(=O)c2ccc(Br)cc2OC[C@@H](Cc2ccccc2)N1Cc1cn(CC2CCCCC2)nn1 was read as PRMT1 FP inh -5, ABHD4 inh -6 and SIAE primary 9.
`CC1CC(C)CN(C(=O)c2ccc3c(c2NCCO)C(=O)c2ccccc2C3=O)C1` (stereo not drawn) gave PRMT1 FP inh 1, ABHD4 inh 27, SIAE primary 1, HTRA1 inhibitor 41*, JMJD2C inh -7 and HTRA1 inh conf 53*.
`Cc1ccc(C2C3CSCC=C3C(C#N)=C(N)C2(C#N)C#N)cc1` (stereo not drawn) gave PRMT1 FP inh 19, ABHD4 inh 10, SIAE primary 2, HTRA1 inhibitor -11 and JMJD2C inh -3.
For O=C(CC1SC2=NCCN2C1=O)Nc1ccccc1 (stereo not drawn) the results were PRMT1 FP inh -1, ABHD4 inh 3, SIAE primary -7, HTRA1 inhibitor 3 and JMJD2C inh inactive.
Screening O=C(N/N=C/c1ccc(O)c(O)c1)NC12CC3CC(CC(C3)C1)C2 returned PRMT1 FP inh 4, ABHD4 inh 33*, SIAE primary 12, HTRA1 inhibitor 68*, JMJD2C inh 11, HTRA1 inh conf 82* and mABHD4 conf 31*.
Cc1cccc(NC(=S)NCc2ccc3c(c2)cc(C)n3C)c1C was read as PRMT1 FP inh 8, ABHD4 inh 30*, SIAE primary 4, HTRA1 inhibitor 50*, JMJD2C inh 0, HTRA1 inh conf -1 and mABHD4 conf -16.
O=C(Nc1cccc2ccccc12)OC[C@@H]1CSCCS(=O)(=O)N1 was read as PRMT1 FP inh 0, ABHD4 inh -5 and SIAE primary -3.
`CCOC(=O)c1c(-c2ccccc2)oc2cc(CN(C)C)c(O)c(CN(C)C)c12` gave PRMT1 FP inh 26*, ABHD4 inh 14, SIAE primary 3, HTRA1 inhibitor 44*, JMJD2C inh -16, HTRA1 inh conf 51* and PRMT1 confirm 3.
`CCOc1ccc(N2C(=O)C3ON(c4ccccc4)C(c4ccco4)C3C2=O)cc1` (stereo not drawn) gave PRMT1 FP inh -2, ABHD4 inh 9, SIAE primary 4, HTRA1 inhibitor -14 and JMJD2C inh 1.
`COc1ccc(C2=Nc3ccccc3NC(=O)C2N(Cc2ccccc2)C(=O)C2=NNC(=O)CC2)cc1` (stereo not drawn) gave PRMT1 FP inh 4, ABHD4 inh 0 and SIAE primary 7.
O=c1[nH]c2ccc(Cl)cc2c(-c2ccccc2)c1SC(=S)N1CCOCC1 was read as PRMT1 FP inh 27*, ABHD4 inh 6, SIAE primary -9, HTRA1 inhibitor 42*, JMJD2C inh 4, HTRA1 inh conf -26 and PRMT1 confirm 16.
O=c1c2ccccc2nc(COc2ccccc2)n1/N=C/c1ccc(O)c(O)c1 was read as PRMT1 FP inh 0, ABHD4 inh 36*, SIAE primary -2, HTRA1 inhibitor 72*, JMJD2C inh -14, HTRA1 inh conf 82* and mABHD4 conf 11.
For FC(F)(F)c1ccc2c(c1)C1C=CCC1C(c1ccncc1)N2 (stereo not drawn) the results were PRMT1 FP inh 8, ABHD4 inh 39*, SIAE primary 10, HTRA1 inhibitor 52*, JMJD2C inh -13, HTRA1 inh conf 59* and mABHD4 conf 13.
For Oc1ccc(N=Nc2ccccc2-c2nn[nH]n2)c(O)c1 the results were PRMT1 FP inh 19, ABHD4 inh 68*, SIAE primary 16, HTRA1 inhibitor 42*, JMJD2C inh -13, HTRA1 inh conf 67* and mABHD4 conf 71*.
Screening Cc1ccc(S(=O)(=O)/N=C2\C=C(Nc3cccc(C(=O)O)c3)C(=O)c3ccccc32)cc1 returned PRMT1 FP inh 2, ABHD4 inh 33*, SIAE primary 4, HTRA1 inhibitor 52*, JMJD2C inh 3, HTRA1 inh conf 30 and mABHD4 conf 62*.
`O=C(c1ccc(CSc2ccc(Cl)cc2)o1)N1CCOCC1` gave PRMT1 FP inh -2, ABHD4 inh -1 and SIAE primary 1.
Screening COc1ccc(OC)c(S(=O)(=O)N2CCN(CC(O)CN3CCOCC3)CC2)c1 (stereo not drawn) returned PRMT1 FP inh -7, ABHD4 inh 1, SIAE primary -1 and HTRA1 inhibitor 1.
Screening CNc1ccc(Br)cc(C(=O)/C=C/c2cc(OC)ccc2OC)c1=O returned PRMT1 FP inh 26*, ABHD4 inh 38*, SIAE primary 17*, HTRA1 inhibitor 39*, JMJD2C inh 4, HTRA1 inh conf 9 and mABHD4 conf 40*.
`O=C(O)c1cccc(N/N=C/c2ccc(-c3ccccc3)cc2)c1` gave PRMT1 FP inh -1, ABHD4 inh 8, SIAE primary 4, HTRA1 inhibitor -26 and JMJD2C inh -10.
Screening Cc1ccc(S(=O)(=O)/N=C2/C=C(Sc3ncn[nH]3)C(=O)c3ccccc32)c(C)c1 returned JMJD2C inh 26.

Compound activity: PubChem, several laboratories
